Laboratory results as given in article PMC4062594 (Nature chemical biology, 2014).
Entries after “also recorded” stand apart in the source; their conditions may differ.

Key:
[1] = target: T1, PTP1B (Homo sapiens, UniProt P18031); test: PTP assay with DiFMUP, MSI-1459 versus MSI-1436; assay type: biochemical; details: DiFMUP 10 uM, compound 0-10 μM
T1 sequence (P18031 1-435): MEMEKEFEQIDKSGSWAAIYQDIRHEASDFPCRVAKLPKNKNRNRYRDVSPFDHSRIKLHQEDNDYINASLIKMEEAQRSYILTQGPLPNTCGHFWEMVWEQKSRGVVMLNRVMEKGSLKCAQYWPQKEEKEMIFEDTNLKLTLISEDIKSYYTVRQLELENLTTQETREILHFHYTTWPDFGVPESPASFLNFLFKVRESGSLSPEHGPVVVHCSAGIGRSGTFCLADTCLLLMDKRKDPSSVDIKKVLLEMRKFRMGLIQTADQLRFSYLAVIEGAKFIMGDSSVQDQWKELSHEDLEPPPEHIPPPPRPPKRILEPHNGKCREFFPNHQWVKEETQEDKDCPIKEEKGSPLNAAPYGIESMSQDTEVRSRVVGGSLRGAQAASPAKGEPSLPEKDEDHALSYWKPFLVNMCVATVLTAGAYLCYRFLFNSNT

[2] = target: T2, PTP1B in tumor lysates from NDL2 mice (Mus musculus, UniProt P35821); test: Binding assay with bead-immobilized compound in tumor lysates; details: confirmed by immunoblotting
T2 sequence (P35821 1-432): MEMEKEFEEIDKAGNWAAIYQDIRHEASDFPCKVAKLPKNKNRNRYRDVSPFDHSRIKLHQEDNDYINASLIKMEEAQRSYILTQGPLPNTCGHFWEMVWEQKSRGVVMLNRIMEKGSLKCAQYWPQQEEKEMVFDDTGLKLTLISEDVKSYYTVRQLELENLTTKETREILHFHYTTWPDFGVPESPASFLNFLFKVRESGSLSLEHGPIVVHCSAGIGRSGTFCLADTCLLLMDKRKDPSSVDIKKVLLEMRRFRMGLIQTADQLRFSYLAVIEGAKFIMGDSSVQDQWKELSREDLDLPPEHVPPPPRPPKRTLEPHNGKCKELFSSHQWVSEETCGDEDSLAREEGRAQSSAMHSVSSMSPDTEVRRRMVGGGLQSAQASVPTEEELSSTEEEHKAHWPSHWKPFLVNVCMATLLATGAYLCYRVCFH
In short: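 Test compound was coupled through its primary amine to NHS-activated magnetic beads (1 mM, 100 mM triethylamine, 8 h, 4°C), and free NHS groups were blocked with 0.8 M aminoethanol. Beads were incubated with 0–1 mg NDL2 tumour lysate protein and washed. Bound protein was eluted by heat in SDS sample buffer, run on 10% SDS-PAGE and identified by immunoblotting. Beads carrying a related amine compound served as negative control.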

retention of 50 kDa band (PTP1B) by compound beads [2]: not bound
Substance: 3β-spermine, 5α, cholenic acid methyl ester [MSI-1459]
inhibition of PTP1B [1]: does not inhibit PTP1B; also recorded: poor inhibitory potency
